Where “and” joins values, the source holds several entries; their conditions need not be identical. Equal entries are not always repeated. Where two headings read alike, the source gives them in different places.
What was measured:
[1] = Serum pharmacokinetics of SAHA in cats after IV and PO administration; type: in vivo
Procedure, shortened: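 Six adult SPF cats (3 female, 3 male, 10–18 months) in a randomized crossover with 1-week washout: 2 mg/kg IV (20 mg/mL in DMSO) or 250 mg/m2 PO in gelatin capsules. Serum without anticoagulant at set times up to 1440 min, stored at −70 °C. d5-SAHA internal standard at 1000 ng/mL final; acetonitrile extraction; C18 UPLC, positive-ion ESI MS/MS; LOQ 2.26 ng/mL; non-compartmental parameters.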

cats = assay: Tolerability monitoring in cats; type: in vivo
Procedure, shortened: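 Six cats dosed in the crossover (2 mg/kg IV in DMSO; 250 mg/m2 PO capsules) had physical examinations. CBC (14 parameters) and serum biochemistry (16 values) were taken 1 week before, 24 h after and 1 week after each dose. Daily food intake was recorded for 1 week before and after each dosage; days compared by […].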

[2] = test system: acetylated histone (H3K9,14); type: in vivo, cats
[3] = ref Sandhu et al., 2007, cited from earlier work
[4] = ref Kelly et al., 2005, cited from earlier work
dogs = conditions: dog, in vivo; cited from earlier work
[5] = cats n=6, 250 mg/m2 PO, mean ± SD
[6] = after IV administration of the SAHA/DMSO mixture

SMILES: O=C(CCCCCCC(=O)Nc1ccccc1)NO [SAHA, Suberoylanilidehydroxamic acid]
- Cmax ([1]; both, cat, serum, po, 250 mg/m2): ~160 nM
- AUC ([1]; both, serum, iv, 2 mg/kg): 150 ± 40 ng·h/mL
- AUC(0-inf) ([1]; both, serum, iv, 2 mg/kg): 150 ± 50 ng·h/mL
- clearance ([1]; both, serum, iv, 2 mg/kg): 233 mL/min/kg
- half-life ([1]; both, serum, iv, 2 mg/kg): 9 min
- half-life ([1]; both, serum, po, 2 mg/kg): 120 ± 60 min
- AUC ([1]; both, serum, po, 250 mg/m2): 0.266 µM·h and 70 ng·h/mL
- AUC(0-inf) ([1]; both, serum, po, 250 mg/m2): 80 ± 20 ng·h/mL
- Cmax ([1]; both, serum, po, 250 mg/m2): 160 nM
- bioavailability ([1]; both, serum, po, 250 mg/m2): 8 ± 4%
- Cmax ([1]; cat, serum, po, 60 mg/kg): 50.1 ng/mL
- T1/2λz (elimination half-life) ([1]; cats n=6, 2 mg/kg IV in DMSO, serum, mean ± SD): 9 ± 1.8 min
- Percent Extrapolated (of AUC) ([1]; cats n=6, 2 mg/kg IV, mean ± SD): 0.6 ± 0.2%
- Cmaxobs (observed maximum serum concentration) [1, 5]: 41.7 ng/mL and 40 ± 10 ng/mL
- Percent Extrapolated (of AUC) [1, 5]: 17 ± 7%
- Tmaxobs (time to observed maximal serum concentration) [1, 5]: 36 ± 18 min
- overall tolerability (cats; 2 mg/kg IV and 250 mg/m2 PO, domestic cats): well tolerated
- change in daily food intake following drug administration (cats; 1 week before and 1 week after each dosage (IV and PO)): No significant change
- duration of moderate bleeding from venipuncture sites (cats; [6]): up to 5 minutes
- moderate bleeding from venipuncture sites (cats affected) (cats; [6]): 2/6
- open-mouth breathing (cats affected) (cats; immediately following 2 mg/kg IV injection in DMSO): 2/6
- acetylated histone protein in blood leukocytes (acetyl H3/total H3) ([2]; 4 cats, 2 mg/kg IV and 250 mg/m2 PO): An increase in acetylated histone protein was detected
- time for acetylated histone protein to return to baseline ([2]; 4 cats, after IV and PO administration): approximately 2 hours
- histone acetylation in peripheral blood mononuclear cells ([2]; single cat #11-245, 60 mg/kg PO, 0, 60, 120, 1440 min): demonstrated a pharmacodynamic effect which roughly correlated with pharmacokinetics
- oral bioavailability ([3]; dog): 1.8%
- terminal elimination half-life ([3]; dogs, 2 mg/kg IV): 12 min
- AUC0-τ ([3]; dogs, 20 mg/kg oral): 0.42 µM·h
- Cmax ([3]; read-out: average Cmax, dogs, 20 mg/kg oral): 260 nM
- half-life following IV administration ([4]; humans, IV, 2003, Kelly et al.): 21 to 58 min
- bioavailability ([4]; patients with advanced cancer, estimated): 43%
- no observed adverse effects level (NOAEL) (dogs): 60 mg/kg
